Data on eleven compounds can be found in ChEMBL document CHEMBL2331438, “An efficient domino reaction in ionic liquid: synthesis and biological evaluation of some pyrano- and thiopyrano-fused heterocycles” (2013).

Broadly, the MIC is the lowest concentration found to suppress growth. Low readings indicate a more susceptible organism, high ones a less susceptible organism. As usually defined, the inhibition is the change of the read-out against control, counted positive when it falls. Higher therefore signals a strong effect.

The test system of one test is Bacillus subtilis. The test is described as follows: Antibacterial activity against Bacillus subtilis MTCC 441 after 24 hrs by broth microdilution method. It counts as functional. On the technique in general: Dilution methods test growth across graded concentrations, often in twofold steps.
For the next test, the system named is Aspergillus fumigatus. The test is described as follows: Antifungal activity against Aspergillus fumigatus MTCC 3008 after 48 hrs by broth microdilution method. Type of test: functional. Particulars: MTCC 3008, 48 h.
For another test, the system named is Streptococcus pneumoniae. The test can be described thus: Antibacterial activity against Streptococcus pneumoniae MTCC 1936 after 24 hrs by broth microdilution method. It counts as functional.
The test system of test [1] is Mycobacterium tuberculosis. The test can be described thus: Antimycobacterial activity against Mycobacterium tuberculosis H37Rv at 250 ug/ml. It counts as functional. The method in brief:
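M. tuberculosis H37Rv tested on L.J. (Löwenstein–Jensen) medium.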

The next test has as its system Clostridium tetani. The test can be described thus: Antibacterial activity against Clostridium tetani MTCC 449 after 24 hrs by broth microdilution method. Type of test: functional.
For another test, the system named is Salmonella typhi. The test is described as follows: Antibacterial activity against Salmonella typhi MTCC 98 after 24 hrs by broth microdilution method. Type of test: functional, Salmonella enterica subsp. enterica serovar Typhi.
A further test concerns Vibrio cholerae. The test can be described thus: Antibacterial activity against Vibrio cholerae MTCC 3906 after 24 hrs by broth microdilution method. Type of test: functional.
Test [2] can be described thus: Antioxidant activity assessed as ascorbic acid equivalent ferric ion reducing activity per 100 gram at 200 ug/ml by FRAP assay. It counts as functional.
For a further test, the system named is Candida albicans. The test is described as follows: Antifungal activity against Candida albicans MTCC 227 after 48 hrs by broth microdilution method. It counts as functional. The following applies: MTCC 227, 48 h.
A further test relates to Escherichia coli. The test is described as follows: Antibacterial activity against Escherichia coli MTCC 443 after 24 hrs by broth microdilution method. Type of test: functional.
Where [3] appears, read: Salmonella enterica, MTCC 98, 24 h.

In brackets after ≈: the same amount, converted by molar mass.

On to `Cc1nn(-c2cc(Cl)ccc2Cl)c2c1[C@@H]1c3cc4cccc(C)c4nc3SC[C@@H]1CO2`, for which the MIC came to 100 µg/mL (≈ 213 µM) in the test on Bacillus subtilis (MTCC 441, 24 h); 1000 µg/mL (≈ 2130 µM) against Aspergillus fumigatus; 250 µg/mL (≈ 534 µM) against Streptococcus pneumoniae (MTCC 1936, 24 h); 100 µg/mL (≈ 213 µM) against Clostridium tetani (MTCC 449, 24 h); 200 µg/mL (≈ 427 µM) against Salmonella typhi (setting [3]); 100 µg/mL (≈ 213 µM) in the test on Vibrio cholerae (MTCC 3906, 24 h). The MIC was 1000 µg/mL (≈ 2130 µM) against Candida albicans and 62.5 µg/mL (≈ 133 µM) with Escherichia coli (MTCC 443, 24 h). In test [1], this compound displayed an inhibition at 250 µg/mL of 49%. For the same compound, in test [2], the Activity came out at 129 mmol.
Turning to `Cc1nn(-c2ccccc2)c2c1[C@@H]1c3cc4ccccc4nc3SC[C@@H]1CO2`, the minimal inhibitory concentration (MIC) in the test on Bacillus subtilis (MTCC 441, 24 h) was 200 µg/mL (≈ 519 µM); against Aspergillus fumigatus it was 500 µg/mL (≈ 1300 µM); against Streptococcus pneumoniae (MTCC 1936, 24 h), 200 µg/mL (≈ 519 µM); against Clostridium tetani (MTCC 449, 24 h), 62.5 µg/mL (≈ 162 µM); in the test with Salmonella typhi (setting [3]), 125 µg/mL (≈ 324 µM); with Vibrio cholerae (MTCC 3906, 24 h) it was 100 µg/mL (≈ 259 µM). Further, the MIC in the test with Candida albicans stood at 500 µg/mL (≈ 1300 µM); against Escherichia coli (MTCC 443, 24 h), 100 µg/mL (≈ 259 µM). The compound further registered an inhibition at 250 µg/mL in [1] of 87%. Further, the Activity in test [2] was 126 mmol.
As to GENTAMICIN, the MIC came out at 1 µg/mL with Bacillus subtilis; 0.5 µg/mL with Streptococcus pneumoniae; 5 µg/mL against Clostridium tetani; 5 µg/mL in the test with Salmonella typhi (Salmonella enterica subsp. enterica serovar Typhi); 5 µg/mL against Vibrio cholerae; 0.05 µg/mL with Escherichia coli.
Turning to `Cc1nn(-c2ccc([N+](=O)[O-])cc2)c2c1[C@@H]1c3c(ccc4c(C)cc(=O)oc34)OC[C@@H]1C(C)(C)O2`, the MIC with Bacillus subtilis (MTCC 441, 24 h) was found to be 200 µg/mL (≈ 422 µM); in the test with Aspergillus fumigatus it was 500 µg/mL (≈ 1060 µM); against Streptococcus pneumoniae (MTCC 1936, 24 h) it was 200 µg/mL (≈ 422 µM); with Clostridium tetani (MTCC 449, 24 h), 200 µg/mL (≈ 422 µM); with Salmonella typhi (setting [3]) it was 125 µg/mL (≈ 264 µM); in the test with Vibrio cholerae (MTCC 3906, 24 h), 200 µg/mL (≈ 422 µM). The MIC is 250 µg/mL (≈ 528 µM) in the test with Candida albicans and 200 µg/mL (≈ 422 µM) in the test on Escherichia coli (MTCC 443, 24 h). Further, the inhibition at 250 µg/mL in test [1] was determined as 88%. Further, the Activity in test [2] was 138 mmol.
As for `Cc1ccc(-n2nc(C)c3c2OC[C@H]2COc4ccc5c(C)cc(=O)oc5c4[C@@H]32)cc1`, the MIC against Bacillus subtilis (MTCC 441, 24 h) is 250 µg/mL (≈ 603 µM); with Aspergillus fumigatus, 250 µg/mL (≈ 603 µM); against Streptococcus pneumoniae (MTCC 1936, 24 h), 250 µg/mL (≈ 603 µM); against Clostridium tetani (MTCC 449, 24 h), 200 µg/mL (≈ 483 µM); against Salmonella typhi (setting [3]), 250 µg/mL (≈ 603 µM); against Vibrio cholerae (MTCC 3906, 24 h), 200 µg/mL (≈ 483 µM). For the same compound, the MIC stood at 1000 µg/mL (≈ 2410 µM) in the test with Candida albicans and 200 µg/mL (≈ 483 µM) in the test with Escherichia coli (MTCC 443, 24 h). Moreover, 250 µg/mL produced 32% inhibition in [1]. Moreover, the Activity in test [2] turned out to be 213 mmol.
Take `Cc1nn(-c2ccc(Cl)c(Cl)c2)c2c1[C@@H]1c3cc4cccc(C)c4nc3SC[C@@H]1CO2`: the MIC in the test on Bacillus subtilis (MTCC 441, 24 h) was 200 µg/mL (≈ 427 µM); against Aspergillus fumigatus, 1000 µg/mL (≈ 2130 µM); in the test with Streptococcus pneumoniae (MTCC 1936, 24 h), 62.5 µg/mL (≈ 133 µM); against Clostridium tetani (MTCC 449, 24 h) it was 250 µg/mL (≈ 534 µM); in the test on Salmonella typhi (setting [3]), 250 µg/mL (≈ 534 µM); against Vibrio cholerae (MTCC 3906, 24 h), 250 µg/mL (≈ 534 µM). Moreover, the MIC with Candida albicans turned out to be 500 µg/mL (≈ 1070 µM); in the test on Escherichia coli (MTCC 443, 24 h) it was 250 µg/mL (≈ 534 µM). This compound also had an inhibition at 250 µg/mL in [1] of 38%. The Activity in [2] amounted to 61.7 mmol.
With `Cc1nn(-c2cccc(Cl)c2)c2c1[C@@H]1c3c(ccc4c(C)cc(=O)oc34)OC[C@@H]1CO2`, the MIC with Bacillus subtilis (MTCC 441, 24 h) was found to be 200 µg/mL (≈ 460 µM); in the test with Aspergillus fumigatus it was 250 µg/mL (≈ 575 µM); with Streptococcus pneumoniae (MTCC 1936, 24 h) it was 62.5 µg/mL (≈ 144 µM); with Clostridium tetani (MTCC 449, 24 h), 62.5 µg/mL (≈ 144 µM); against Salmonella typhi (setting [3]) it was 200 µg/mL (≈ 460 µM); in the test with Vibrio cholerae (MTCC 3906, 24 h) it was 250 µg/mL (≈ 575 µM). For the same compound, the MIC in the test on Candida albicans is 1000 µg/mL (≈ 2300 µM); in the test with Escherichia coli (MTCC 443, 24 h), 100 µg/mL (≈ 230 µM). In [1], this compound displayed an inhibition at 250 µg/mL of 19%. In addition, the Activity in test [2] amounted to 158 mmol.
Take `Cc1nn(-c2ccccc2Cl)c2c1[C@@H]1c3cc4ccccc4nc3SC[C@@H]1CO2`: the minimal inhibitory concentration (MIC) against Bacillus subtilis (MTCC 441, 24 h) was 125 µg/mL (≈ 298 µM); against Aspergillus fumigatus it was over 1000 µg/mL; against Streptococcus pneumoniae (MTCC 1936, 24 h) it was 100 µg/mL (≈ 238 µM); in the test on Clostridium tetani (MTCC 449, 24 h) it was 250 µg/mL (≈ 595 µM); in the test on Salmonella typhi (setting [3]) it was 250 µg/mL (≈ 595 µM); in the test with Vibrio cholerae (MTCC 3906, 24 h) it was 250 µg/mL (≈ 595 µM). The minimal inhibitory concentration (MIC) against Candida albicans came to 1000 µg/mL (≈ 2380 µM); against Escherichia coli (MTCC 443, 24 h), 250 µg/mL (≈ 595 µM). Also, the inhibition at 250 µg/mL in test [1] was 52%. Besides, in test [2], the Activity was determined as 90.9 mmol.
With `CCn1cc(C(=O)O)c(=O)c2cc(F)c(N3CCNCC3)cc21` [NORFLOXACIN], the MIC is 100 µg/mL (≈ 313 µM) against Bacillus subtilis (MTCC 441, 24 h); 10 µg/mL (≈ 31.3 µM) in the test on Streptococcus pneumoniae (MTCC 1936, 24 h); 50 µg/mL (≈ 157 µM) against Clostridium tetani (MTCC 449, 24 h); 10 µg/mL (≈ 31.3 µM) against Salmonella typhi (setting [3]); 10 µg/mL (≈ 31.3 µM) with Vibrio cholerae (MTCC 3906, 24 h); 10 µg/mL (≈ 31.3 µM) with Escherichia coli (MTCC 443, 24 h).
Consider `Cc1nn(-c2ccc([N+](=O)[O-])cc2)c2c1[C@@H]1c3cc4cccc(C)c4nc3SC[C@@H]1CO2`, for which the MIC with Bacillus subtilis (MTCC 441, 24 h) is 250 µg/mL (≈ 562 µM); against Aspergillus fumigatus, over 1000 µg/mL; in the test on Streptococcus pneumoniae (MTCC 1936, 24 h), 200 µg/mL (≈ 450 µM); against Clostridium tetani (MTCC 449, 24 h), 200 µg/mL (≈ 450 µM); against Salmonella typhi (setting [3]), 62.5 µg/mL (≈ 141 µM); in the test with Vibrio cholerae (MTCC 3906, 24 h), 250 µg/mL (≈ 562 µM). Besides, the MIC was over 1000 µg/mL against Candida albicans and 100 µg/mL (≈ 225 µM) against Escherichia coli (MTCC 443, 24 h). This compound also came in with an inhibition at 250 µg/mL in [1] of 20%. Besides, the Activity in [2] is 49.8 mmol.
With `Cc1nn(-c2cccc(Cl)c2)c2c1[C@@H]1c3cc4cccc(C)c4nc3SC[C@@H]1C(C)(C)O2` (single isomer, unassigned), the MIC against Bacillus subtilis (MTCC 441, 24 h) turned out to be 200 µg/mL (≈ 433 µM); against Aspergillus fumigatus, 500 µg/mL (≈ 1080 µM); in the test on Streptococcus pneumoniae (MTCC 1936, 24 h) it was 100 µg/mL (≈ 216 µM); in the test with Clostridium tetani (MTCC 449, 24 h) it was 1000 µg/mL (≈ 2160 µM); with Salmonella typhi (setting [3]), 250 µg/mL (≈ 541 µM); with Vibrio cholerae (MTCC 3906, 24 h) it was 100 µg/mL (≈ 216 µM). The MIC in the test on Candida albicans came out at 500 µg/mL (≈ 1080 µM); against Escherichia coli (MTCC 443, 24 h), 150 µg/mL (≈ 325 µM). Moreover, the inhibition at 250 µg/mL in test [1] was determined as 91%. Besides, in test [2], the Activity stood at 18.2 mmol.
